Experimental data from publication PMC9669183 (British journal of pharmacology, 2022).

Experiments:
[1] = molecular target: T1, α1β2γ2L GABAAR (Rattus norvegicus, UniProt P18508+P62813+P63138, INS375LLRMFSFK); test: Direct activation, two-electrode voltage clamp in Xenopus oocytes; assay type: cell-based; settings: 50 μM α7-PAM; n=5 oocytes/drug; mean±SEM
[2] = molecular target: α4β2δ GABAA receptor (Homo sapiens, UniProt O14764+P47870+P48169); test: Effect on α4β2δ receptor during long drug applications, oocytes; assay type: cell-based
Sequence of α4β2δ GABAA receptor (P48169 36-554): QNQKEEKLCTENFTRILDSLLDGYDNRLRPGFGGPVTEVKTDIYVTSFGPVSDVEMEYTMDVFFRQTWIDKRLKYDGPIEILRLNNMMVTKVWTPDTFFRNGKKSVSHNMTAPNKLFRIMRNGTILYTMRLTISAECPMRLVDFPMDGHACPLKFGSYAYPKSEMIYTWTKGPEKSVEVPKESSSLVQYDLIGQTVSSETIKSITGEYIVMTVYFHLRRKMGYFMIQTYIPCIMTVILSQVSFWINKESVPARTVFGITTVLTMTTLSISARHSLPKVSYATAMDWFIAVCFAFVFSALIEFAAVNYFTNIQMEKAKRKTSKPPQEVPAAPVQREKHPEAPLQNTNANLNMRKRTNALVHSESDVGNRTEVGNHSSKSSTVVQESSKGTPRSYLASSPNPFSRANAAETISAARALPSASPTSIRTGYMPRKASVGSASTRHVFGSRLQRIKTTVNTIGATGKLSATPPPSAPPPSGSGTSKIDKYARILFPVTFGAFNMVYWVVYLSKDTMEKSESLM
Sequence of α4β2δ GABAA receptor (P47870 25-512 limits assumed): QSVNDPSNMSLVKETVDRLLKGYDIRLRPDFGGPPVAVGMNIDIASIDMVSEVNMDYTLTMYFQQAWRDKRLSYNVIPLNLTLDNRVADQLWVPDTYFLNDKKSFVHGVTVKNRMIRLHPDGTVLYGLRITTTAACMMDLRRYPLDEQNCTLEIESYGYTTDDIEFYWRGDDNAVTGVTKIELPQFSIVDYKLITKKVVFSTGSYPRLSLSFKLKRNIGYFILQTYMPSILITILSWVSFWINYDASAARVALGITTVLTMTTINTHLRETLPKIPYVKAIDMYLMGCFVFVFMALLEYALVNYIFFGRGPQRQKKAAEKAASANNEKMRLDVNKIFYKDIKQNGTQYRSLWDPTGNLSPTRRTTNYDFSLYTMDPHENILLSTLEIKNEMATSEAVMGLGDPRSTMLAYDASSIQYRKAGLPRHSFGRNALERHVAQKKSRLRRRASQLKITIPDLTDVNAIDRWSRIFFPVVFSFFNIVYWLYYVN
Sequence of α4β2δ GABAA receptor (O14764 25-452): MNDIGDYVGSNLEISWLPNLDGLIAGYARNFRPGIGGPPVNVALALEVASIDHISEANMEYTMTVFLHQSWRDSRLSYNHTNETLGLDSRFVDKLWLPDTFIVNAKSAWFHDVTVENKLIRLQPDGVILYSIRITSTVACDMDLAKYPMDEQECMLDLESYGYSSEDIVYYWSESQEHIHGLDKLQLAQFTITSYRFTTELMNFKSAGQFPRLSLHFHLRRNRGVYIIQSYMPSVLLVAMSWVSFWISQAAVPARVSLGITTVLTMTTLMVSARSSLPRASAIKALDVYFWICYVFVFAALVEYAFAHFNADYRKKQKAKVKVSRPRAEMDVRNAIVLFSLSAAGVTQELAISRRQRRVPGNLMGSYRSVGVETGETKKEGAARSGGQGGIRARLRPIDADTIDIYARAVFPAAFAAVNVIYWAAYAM
Outline: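 Human α4β2δ GABAA receptors were expressed in Xenopus laevis oocytes by injecting 3.5-6 ng total cRNA per oocyte. Oocytes were held 1-2 days in ND96 (pH 7.4) with Na pyruvate and antibiotics. Currents were recorded by two-electrode voltage clamp.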

[3] = molecular target: α1(Q241L)β2γ2L GABAAR (Rattus norvegicus, UniProt P18508+P62813+P63138, INS375LLRMFSFK/Q268L); test: Potentiation of low GABA response, mutant receptor in oocytes; assay type: cell-based; settings: 50 μM; low GABA PA<0.10; mean±SEM
[4] = molecular target: α1β2γ2L(I242C) GABAAR (Rattus norvegicus, UniProt P18508+P62813+P63138, I280C/INS375LLRMFSFK); test: as above; assay type: cell-based; settings: 50 μM; low GABA PA<0.10; mean±SEM
[5] = molecular target: T2, α1β3γ2L GABAAR (Homo sapiens, UniProt P14867+P18507+P28472); assay type: binding
[6] = molecular target: α1β2γ2L(L246C) GABAAR (Rattus norvegicus, UniProt P18508+P62813+P63138, INS375LLRMFSFK/L284C); test: Potentiation of low GABA response, mutant receptor in oocytes; assay type: cell-based; settings: 50 μM; low GABA PA<0.10; mean±SEM
[7] = tested on: α4β2 nicotinic receptor; settings: at high μM concentrations; ref Arias et al., 2011; Timmermann et al., 2007; cited from earlier work
[8] = molecular target: α1β3(M227C)γ2L GABAAR (Homo sapiens, UniProt P14867+P18507+P28472, M252C); test: Potentiation of low GABA response, mutant receptor in oocytes; assay type: cell-based; settings: 50 μM; low GABA PA<0.10; mean±SEM
[9] = molecular target: α1β2(M286W)γ2L GABAAR (Rattus norvegicus, UniProt P18508+P62813+P63138, INS375LLRMFSFK/M310W); test: as above; assay type: cell-based; settings: 50 μM; low GABA PA<0.10; mean±SEM
[10] = molecular target: T1, α1β2γ2L GABAAR; test: Modulation of steady-state response to saturating GABA, Xenopus oocytes; assay type: cell-based; settings: 50 μM α7-PAM; 1 mM GABA
[11] = tested on: α3β4 nicotinic receptor; settings: at high μM concentrations; ref Arias et al., 2011; Timmermann et al., 2007; cited from earlier work
[12] = molecular target: T2, α1β3γ2L GABAAR; test: Potentiation of low GABA response, oocytes; assay type: cell-based; settings: 50 μM; low GABA PA<0.10; mean±SEM
[13] = molecular target: T1, α1β2γ2L GABAAR; assay type: cell-based
[14] = molecular target: α1(A291W)β2γ2L GABAAR (Rattus norvegicus, UniProt P18508+P62813+P63138, A317W/INS375LLRMFSFK); test: Potentiation of low GABA response, mutant receptor in oocytes; assay type: cell-based; settings: 50 μM; low GABA PA<0.10; mean±SEM
[15] = molecular target: α1(M236C)β2γ2L GABAAR (Rattus norvegicus, UniProt P18508+P62813+P63138, INS375LLRMFSFK/M262C); test: as above; assay type: cell-based; settings: 50 μM; low GABA PA<0.10; mean±SEM
[16] = molecular target: T1, α1β2γ2L GABAAR; test: Potentiation of receptors activated by allosteric agonists; assay type: cell-based; settings: 50 μM α7-PAM
[17] = molecular target: α1β3(L231C)γ2L GABAAR (Homo sapiens, UniProt P14867+P18507+P28472, L256C); test: Potentiation of low GABA response, mutant receptor in oocytes; assay type: cell-based; settings: 50 μM; low GABA PA<0.10; mean±SEM
[18] = molecular target: α1(L232C)β2γ2L GABAAR (Rattus norvegicus, UniProt P18508+P62813+P63138, INS375LLRMFSFK/L258C); test: as above; assay type: cell-based; settings: 50 μM; low GABA PA<0.10; mean±SEM
[19] = molecular target: α1β2(N265M)γ2L GABAAR (Rattus norvegicus, UniProt P18508+P62813+P63138, INS375LLRMFSFK/N289M); test: as above; assay type: cell-based; settings: 50 μM; low GABA PA<0.10; mean±SEM
[20] = tested on: binary αβ GABAA receptors (α1β2, α1β3); test: Potentiation of binary αβ receptors compared with ternary αβγ, oocytes; assay type: cell-based
[21] = molecular target: T1, α1β2γ2L GABAAR; test: Drug combination; assay type: cell-based
[22] = molecular target: α1β2γ2L(S280C) GABAAR (Rattus norvegicus, UniProt P18508+P62813+P63138, INS375LLRMFSFK/S318C); test: Potentiation of low GABA response, mutant receptor in oocytes; assay type: cell-based; settings: 50 μM; low GABA PA<0.10; mean±SEM
[23] = 0.5 μM GABA+20 μM NS-1738+25 μM PAM-2

Cc1ccc(NC(=O)/C=C/c2ccco2)cc1 [PAM-2, (E)-3-(furan-2-yl)-N-(p-tolyl)-acrylamide]
direct activation: response as % of the peak response to 1 mM GABA+50 μM propofol [1]: 0.70±0.19%
effect on the α4β2δ receptor [2]: inhibited
Potentiation (% of control), α1(Q241L)β2γ2L [3]: 382 ± 29% of control
Potentiation (% of control), α1β2γ2L(I242C) [4]: 189 ± 11% % of control
decrease in GABA Ki between 0 (control) and 100 μM α7-PAM ([5]; 100 μM α7-PAM): 3.8 fold
direct effect on fluorescence from α1β3γ2L-bound Gzn-OG (orthosteric site) ([5]; 3-100 μM α7-PAM, no GABA): do not modify fluorescence
Potentiation (% of control), α1β2γ2L(L246C) [6]: 147 ± 7% % of control
effect on the heteromeric α4β2 nicotinic receptor [7]: inhibit
Potentiation (% of control), α1β3(M227C)γ2L [8]: 163 ± 12% of control
Potentiation (% of control), α1β2(M286W)γ2L [9]: 181 ± 12% % of control
steady-state response to saturating GABA in presence of α7-PAM (% of control) [10]: 70±4 % of control
effect on the heteromeric α3β4 nicotinic receptor [11]: inhibit
Potentiation (% of control), α1β3γ2L [12]: 176 ± 12% % of control
EC50 [13]: 26 ± 8 µM
Kd [13]: 24.8 ± 10.5 µM
potentiation of the response to low GABA (% of control) ([13]; 50 μM α7-PAM, 2-5 μM GABA (PA<0.10), 100% = no effect, mean±SEM): 300 ± 43 % of control
free energy change (ΔG) towards stabilizing the active state ([13]; co-agonist concerted transition model): -0.76 kcal/mol
Potentiation (% of control), α1(A291W)β2γ2L [14]: 130 ± 7% % of control
Potentiation (% of control), α1(M236C)β2γ2L [15]: 176 ± 11% % of control
potentiation of currents elicited by propofol (% of control) ([16]; 10 μM propofol): 123±9 % of control
potentiation of the response to phenobarbital (% of control) ([16]; 1 mM phenobarbital, n=5): 103±6 % of control
potentiation of the peak response to R(+)-etomidate (% of control) ([16]; 2-4 μM R(+)-etomidate): 140±17 % of control
Potentiation (% of control), α1β3(L231C)γ2L [17]: 153 ± 11% of control
Potentiation (% of control), α1(L232C)β2γ2L [18]: 197 ± 8% % of control
Potentiation (% of control), α1β2(N265M)γ2L [19]: 124 ± 6% % of control
magnitude of potentiation in binary αβ vs ternary αβγ receptors [20]: similar
calculated PA for GABA+NS-1738+PAM-2, distinct site model [21, 23]: 0.267±0.065
calculated PA for GABA+NS-1738+PAM-2, same site model [21, 23]: 0.146±0.043
observed PA of response to GABA+NS-1738+PAM-2 [21, 23]: 0.158±0.044
observed PA in the presence of R(+)-etomidate+α7-PAM ([21]; 50 μM α7-PAM, R(+)-etomidate): 0.050±0.013
predicted PA for R(+)-etomidate+α7-PAM, distinct site model ([21]; 50 μM α7-PAM, R(+)-etomidate): 0.097±0.030
predicted PA for R(+)-etomidate+α7-PAM, same site model ([21]; 50 μM α7-PAM, R(+)-etomidate): 0.008±0.002
Potentiation (% of control), α1β2γ2L(S280C) [22]: 233 ± 16% of control
